Laboratory results reported in ChEMBL document CHEMBL1124180, “Asymmetric synthesis and properties of the enantiomers of the antibacterial agent 7-(3-aminopyrrolidin-1-yl)-1-(2,4-difluorophenyl)-1,4-dihydro-6- fluoro-4-oxo-1,8-naphthyridine-3-carboxylic acid hydrochloride” (J Med Chem, 1988).
≈ marks a conversion by molar mass, not a printed value.

Tests used:
Bacteroides fragilis [1] = assay: In vitro activity against Bacteroides fragilis (SFM2975-7); assay type: functional
In short: (§1)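 MIC determined under anaerobic conditions on Wilkins-Chalgren agar.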

Finegoldia magna = assay: In vitro activity against Peptococcus magnus (ATCC 29328); assay type: functional; in short: as §1
Bacteroides fragilis [2] = assay: In vitro activity against Bacteroides fragilis (105AT25285); assay type: functional; in short: as §1
Phocaeicola vulgatus [3] = assay: In vitro activity against Bacteroides vulgatus(792); assay type: functional; in short: as §1
Peptostreptococcus = assay: In vitro activity against Peptostreptococcus sp.(TB-11); assay type: functional
In short: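 MIC for anaerobic bacteria, measured on Wilkins-Chalgren agar.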

Phocaeicola vulgatus [4] = assay: In vitro activity against Bacteroides vulgatus(SFBC 2375); assay type: functional; in short: as §1
Veillonella parvula = assay: In vitro activity against Veillonella parvula (ATCC 10790); assay type: functional
In short: (§2)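 Anaerobic MICs measured by agar dilution on Wilkins-Chalgren agar.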

[5] = tested on: Prevotella melaninogenica; assay: In vitro activity against Bacteroides melaninogenicus (ATCC 25845).; assay type: functional; in short: as §1
Mus musculus [6] = assay: In vivo activity against Pseudomonas aeruginosa A5007 (100X LD50), administered po( each compound tested at 3 doses with 10 animals); assay type: functional
In short: (§3)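 Mice were challenged intraperitoneally with the organism. The compound was given orally as a total dose split into equal portions at 1 and 5 h post-infection. Three doses were used, with 10 animals per dose.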

Prevotella disiens = assay: In vitro activity against Bacteroides disiens (ATCC 29426); assay type: functional; in short: as §1
Bacteroides fragilis [7] = assay: In vitro activity against Bacteroides fragilis (SFM2906A); assay type: functional; in short: as §1
Mus musculus [8] = assay: In vivo activity against Escherichia coli Juhl(100X LD50), when administered sc( each compound tested at 3 doses with 10 animals); assay type: functional
In short: (§4)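 Mice were challenged intraperitoneally with the organism. The compound was given subcutaneously as a total dose split into equal portions at 1 and 5 h post-infection. Three doses were used, with 10 animals per dose.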

Bacteroides fragilis [9] = assay: In vitro activity against Bacteroides fragilis (784); assay type: functional; in short: as §1
Bacteroides fragilis [10] = assay: In vitro activity against Bacteroides fragilis (SFM2929-1); assay type: functional; in short: as §1
Prevotella bivia = assay: In vitro activity against t Bacteroides bivius(B 6140); assay type: functional; in short: as §2
Mus musculus [11] = assay: In vivo activity against Escherichia coli Juhl(100X LD50), when administered po( each compound tested at 3 doses with 10 animals); assay type: functional; in short: as §3
Bacteroides fragilis [12] = assay: In vitro activity against Bacteroides fragilis (UC-2); assay type: functional; in short: as §1
Hoylesella loescheii = assay: In vitro activity against Bacteroides loescheii (ATCC 15930).; assay type: functional; in short: as §1
Fusobacterium nucleatum = assay: In vitro activity against Fusobacterium nucleatum (ATCC 25586); assay type: functional; in short: as §1
Parvimonas micra = assay: In vitro activity against Peptostreptococcus micros (ATCC 33270); assay type: functional; in short: as §1
Fusobacterium = assay: In vitro activity against Fusobacterium sp.(GS-10); assay type: functional; in short: as §1
Cutibacterium acnes = assay: In vitro activity against Propionibacterium acnes (132); assay type: functional; in short: as §1
[13] = tested on: Peptostreptococcus anaerobius; assay: In vitro activity against Peptostreptococcus anaerobius (ATCC 27337); assay type: functional; in short: as §1
[14] = tested on: Peptoniphilus asaccharolyticus; assay: In vitro activity against Peptococcus asaccharolyticus (ATCC 14963).; assay type: functional; in short: as §1
[15] = tested on: Bacteroides thetaiotaomicron; assay: microbe, parasite or virus in culture; details: ATCC 29741
Mus musculus [16] = assay: In vivo activity against Pseudomonas aeruginosa A5007 (100X LD50), administered sc ( each compound tested at 3 doses with 10 animals); assay type: functional; in short: as §4

O=C(O)c1cn(C2CC2)c2cc(N3CCNCC3)c(F)cc2c1=O [CIPROFLOXACIN]
MIC (Bacteroides fragilis [1]): 8 µg/mL (≈ 24.1 µM)
MIC (Finegoldia magna): 0.25 µg/mL (≈ 0.754 µM)
MIC (Bacteroides fragilis [2]): 4 µg/mL (≈ 12.1 µM)
MIC (Phocaeicola vulgatus [3]): 8 µg/mL (≈ 24.1 µM)
MIC (Peptostreptococcus): 2 µg/mL (≈ 6.04 µM)
MIC (Phocaeicola vulgatus [4]): 8 µg/mL (≈ 24.1 µM)
MIC (Veillonella parvula): 0.25 µg/mL (≈ 0.754 µM)
MIC [5]: 2 µg/mL (≈ 6.04 µM)
ED50 (Mus musculus [6]): 15.1 mg/kg
MIC (Prevotella disiens): 2 µg/mL (≈ 6.04 µM)
MIC (Bacteroides fragilis [7]): 4 µg/mL (≈ 12.1 µM)
ED50 (Mus musculus [8]): 0.3 mg/kg
MIC (Bacteroides fragilis [9]): 4 µg/mL (≈ 12.1 µM)
MIC (Bacteroides fragilis [10]): 8 µg/mL (≈ 24.1 µM)
MIC (Prevotella bivia): 2 µg/mL (≈ 6.04 µM)
ED50 (Mus musculus [11]): 1.3 mg/kg
MIC (Bacteroides fragilis [12]): 4 µg/mL (≈ 12.1 µM)
MIC (Hoylesella loescheii): 8 µg/mL (≈ 24.1 µM)
MIC (Fusobacterium nucleatum): 4 µg/mL (≈ 12.1 µM)
MIC (Parvimonas micra): 0.5 µg/mL (≈ 1.51 µM)
MIC (Fusobacterium): 4 µg/mL (≈ 12.1 µM)
MIC (Cutibacterium acnes): 2 µg/mL (≈ 6.04 µM)
MIC [13]: 2 µg/mL (≈ 6.04 µM)
MIC [14]: 2 µg/mL (≈ 6.04 µM)
MIC [15]: 32 µg/mL (≈ 96.6 µM)
ED50 (Mus musculus [16]): 4.1 mg/kg
